ChEMBL document CHEMBL1649311, “A clinical isolate of Candida albicans with mutations in ERG11 (encoding sterol 14alpha-demethylase) and ERG5 (encoding C22 desaturase) is cross resistant to azoles and amphotericin B” (2010)
Converted amounts (≈) assume the structure as drawn.

How the values were obtained:
Candida albicans [1] = experiment: Effect on sterol composition in Candida albicans isolate 108 harboring erg11 and erg5 double mutant assessed as 4,4-Dimethylcholesta-8,14,24-trienol level after 2 hrs by gas chromatography; assay type: functional
Candida albicans [2] = experiment: Effect on sterol composition in Candida albicans isolate 14 expressing wild type erg11 and erg5 assessed as ergosterol level after 2 hrs by gas chromatography; assay type: functional; parameters: concentration or dose not given beside the values
Candida albicans [3] = experiment: Effect on sterol composition in Candida albicans isolate 108 harboring erg11 and erg5 double mutant assessed as 14alpha-Methylfecosterol level after 2 hrs by gas chromatography; assay type: functional
Candida albicans [4] = experiment: Effect on sterol composition in Candida albicans isolate 108 harboring erg11 and erg5 double mutant assessed as 4,14alpha-Dimethylcholesta-8,24-dienol level after 2 hrs by gas chromatography; assay type: functional
Candida albicans [5] = experiment: Effect on sterol composition in Candida albicans isolate 108 harboring erg11 and erg5 double mutant assessed as ergosta 5,7-dienol level after 2 hrs by gas chromatography; assay type: functional; parameters: concentration or dose not given beside the values
Candida albicans [6] = experiment: Effect on sterol composition in Candida albicans isolate 14 expressing wild type erg11 and erg5 assessed as 14 -Methylergosta-8,24(28)-dien-3beta,6alpha-diol level after 2 hrs by gas chromatography; assay type: functional; parameters: concentration or dose not given beside the values
Candida albicans [7] = experiment: Effect on sterol composition in Candida albicans isolate 108 harboring erg11 and erg5 double mutant assessed as 14 -Methylergosta-8,24(28)-dien-3beta,6alpha-diol level after 2 hrs by gas chromatography; assay type: functional
Candida albicans [8] = experiment: Effect on sterol composition in Candida albicans isolate 14 expressing wild type erg11 and erg5 assessed as lanosterol level after 2 hrs by gas chromatography; assay type: functional
Candida albicans [9] = experiment: Effect on sterol composition in Candida albicans isolate 108 harboring erg11 and erg5 double mutant assessed as lanosterol level after 2 hrs by gas chromatography; assay type: functional; parameters: concentration or dose not given beside the values
Candida albicans [10] = experiment: Effect on sterol composition in Candida albicans isolate 14 expressing wild type erg11 and erg5 assessed as obtusifoliol level after 2 hrs by gas chromatography; assay type: functional; parameters: concentration or dose not given beside the values
Candida albicans [11] = experiment: Effect on sterol composition in Candida albicans isolate 108 harboring erg11 and erg5 double mutant assessed as obtusifoliol level after 2 hrs by gas chromatography; assay type: functional; parameters: concentration or dose not given beside the values
Candida albicans [12] = experiment: Effect on sterol composition in Candida albicans isolate 108 harboring erg11 and erg5 double mutant eburicol level after 2 hrs by gas chromatography; assay type: functional; parameters: concentration or dose not given beside the values
Candida albicans [13] = experiment: Antifungal activity against Candida albicans isolate 6 after 48 hrs by broth microdilution method; assay type: functional; conditions: isolate 6, 48 h
Outline: (§1)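 CLSI M27-A2 broth dilution in RPMI 1640 buffered with 0.165 M MOPS (pH 7), 37°C, for azoles (fluconazole, voriconazole, itraconazole, ketoconazole, clotrimazole). For amphotericin B, the MIC is the lowest concentration with complete growth inhibition.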

Candida albicans [14] = experiment: Antifungal activity against Candida albicans isolate 14 after 48 hrs by broth microdilution method; assay type: functional; conditions: isolate 14, 48 h; outline: as §1
Candida albicans [15] = experiment: Antifungal activity against Candida albicans isolate 177 after 48 hrs by broth microdilution method; assay type: functional; conditions: isolate 177, 48 h; outline: as §1
Candida albicans [16] = experiment: Antifungal activity against Candida albicans isolate 108 harboring erg11 and erg5 double mutant after 48 hrs by broth microdilution method; assay type: functional; conditions: isolate 108, 48 h; outline: as §1
Candida albicans [17] = experiment: Antifungal activity against Candida albicans isolate 6 after 48 hrs by broth microdilution method in presence of 10 uM of efflux pump inhibitor FK506; assay type: functional
Outline: (§2)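 Doubling dilutions of azole with a fixed 10 μM FK506 in microtiter wells in MOPS-buffered RPMI 1640 (pH 7). Read visually after 48 h at 37°C. The MIC is the lowest azole concentration giving at least 80% growth inhibition versus control wells.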

Candida albicans [18] = experiment: Antifungal activity against Candida albicans isolate 14 after 48 hrs by broth microdilution method in presence of 10 uM of efflux pump inhibitor FK506; assay type: functional; conditions: isolate 14, 48 h; outline: as §2
Candida albicans [19] = experiment: Antifungal activity against Candida albicans isolate 177 after 48 hrs by broth microdilution method in presence of 10 uM of efflux pump inhibitor FK506; assay type: functional; conditions: isolate 177, 48 h; outline: as §2
Candida albicans [20] = experiment: Antifungal activity against Candida albicans isolate 108 harboring erg11 and erg5 double mutant after 48 hrs by broth microdilution method in presence of 10 uM of efflux pump inhibitor FK506; assay type: functional; conditions: isolate 108, 48 h
Outline: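 C. albicans clinical isolate grown in RPMI 1640 buffered with 0.165 M MOPS (pH 7). Azole MICs by CLSI M27-A2 broth microdilution, with doubling drug dilutions plus a fixed 10 μM FK506. Plates incubated 48 h at 37°C and read visually. MIC taken as the lowest azole concentration giving at least 80% growth inhibition versus control wells.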

Candida albicans [21] = experiment: Antifungal activity against Candida albicans isolate 6 after 48 hrs by Etest; conditions: isolate 6, 48 h
Candida albicans [22] = experiment: Antifungal activity against Candida albicans isolate 14 after 48 hrs by Etest; conditions: isolate 14, 48 h
Candida albicans [23] = experiment: Antifungal activity against Candida albicans isolate 108 harboring erg11 and erg5 double mutant after 48 hrs by Etest; assay type: functional; conditions: isolate 108, 48 h
Candida albicans [24] = experiment: Ratio of MIC for Candida albicans isolate 108 harboring erg11 and erg5 double mutant to MIC for Candida albicans isolate 6 expressing wild type erg11 and erg 5 enzyme; assay type: functional
Candida albicans [25] = experiment: Ratio of MIC for Candida albicans isolate 108 harboring erg11 and erg5 double mutant to MIC for Candida albicans isolate14 expressing wild type erg11 and erg 5 enzyme; assay type: functional
Candida albicans [26] = experiment: Ratio of MIC for Candida albicans isolate 108 harboring erg11 and erg5 double mutant to MIC for Candida albicans isolate 177 expressing wild type erg11 and erg 5 enzyme; assay type: functional
Candida albicans [27] = experiment: microbe, parasite or virus in culture; conditions: isolate 177, 48 h
Candida albicans [28] = experiment: Effect on sterol composition in Candida albicans isolate 108 harboring erg11 and erg5 double mutant assessed as zymosterol level after 2 hrs by gas chromatography; assay type: functional
Candida albicans [29] = experiment: Effect on sterol composition in Candida albicans isolate 14 expressing wild type erg11 and erg5 assessed as eburicol level after 2 hrs by gas chromatography; assay type: functional

| SMILES | Activity (Candida albicans [2]) [%] | Activity (Candida albicans [3]) [%] | Activity (Candida albicans [4]) [%] | Activity (Candida albicans [5]) [%] | Activity (Candida albicans [6]) [%] | Activity (Candida albicans [7]) [%] | Activity (Candida albicans [8]) [%] | Activity (Candida albicans [9]) [%] | Activity (Candida albicans [10]) [%] | Activity (Candida albicans [11]) [%] | Activity (Candida albicans [12]) [%] | MIC (Candida albicans [13]) [µg/mL] | MIC (Candida albicans [14]) [µg/mL] | MIC (Candida albicans [15]) [µg/mL] | MIC (Candida albicans [16]) [µg/mL] | MIC (Candida albicans [18]) [µg/mL] | MIC (Candida albicans [19]) [µg/mL] | MIC (Candida albicans [20]) [µg/mL] | other results |
| --- | --- | --- | --- | --- | --- | --- | --- | --- | --- | --- | --- | --- | --- | --- | --- | --- | --- | --- | --- |
| C[C@@H](c1ncncc1F)[C@](O)(Cn1cncn1)c1ccc(F)cc1F [VORICONAZOLE] | 47.3 | 12.7 | 7.2 | 27.4 | 28.6 | 10.4 | 24.1 | 29.5 | 24.1 | 29.5 | 9.4 | 16 (≈ 45.8 µM) | 0.0625 (≈ 0.179 µM) | 16 (≈ 45.8 µM) | 8 (≈ 22.9 µM) | < 0.0625 | < 0.0625 | 4 | Activity (Candida albicans [1]): 3.4%; MIC (Candida albicans [17]; Candida albicans, isolate 6, 48 h): < 0.0625 µg/mL |
| C[C@@H]1[C@H](O)[C@@H](C)/C=C/C=C/C=C/C=C/C=C/C=C/C=C/[C@H](O[C@@H]2O[C@H](C)[C@@H](O)[C@H](N)[C@@H]2O)C[C@@H]2O[C@](O)(C[C@@H](O)C[C@@H](O)[C@H](O)CC[C@@H](O)C[C@@H](O)CC(=O)O[C@H]1C)C[C@H](O)[C@H]2C(=O)O [AMPHOTERICIN B] | – | – | – | – | – | – | – | – | – | – | – | – | – | – | – | – | – | – | MIC (Candida albicans [21]): 0.25 µg/mL (≈ 0.271 µM); MIC (Candida albicans [22]): 0.25 µg/mL (≈ 0.271 µM); MIC (Candida albicans [23]): 4 µg/mL (≈ 4.33 µM); Ratio (Candida albicans [24]): 8; Ratio (Candida albicans [25]): 8; Ratio (Candida albicans [26]): 8; MIC (Candida albicans [27]): 0.25 µg/mL (≈ 0.271 µM) |
| OC(Cn1cncn1)(Cn1cncn1)c1ccc(F)cc1F [FLUCONAZOLE] | 45.5 | 9.4 | 5.5 | 57.1 | 25.4 | – | 25 | 25.7 | 25 | 25.7 | 0.9 | 256 (≈ 836 µM) | 1 (≈ 3.27 µM) | 256 (≈ 836 µM) | 64 (≈ 209 µM) | 1 | 0.5 | 16 | Activity (Candida albicans [28]): 1.4%; Activity (Candida albicans [29]): 4.1%; Activity (Candida albicans [17]): 1 µg/mL |
| Clc1ccccc1C(c1ccccc1)(c1ccccc1)n1ccnc1 [CLOTRIMAZOLE] | 30 | – | – | 42.6 | 35 | 32.8 | 35 | 16.4 | 35 | 16.4 | 8.2 | 1 (≈ 2.9 µM) | 0.0625 (≈ 0.181 µM) | 1 (≈ 2.9 µM) | 2 (≈ 5.8 µM) | – | – | – | – |
| CC(=O)N1CCN(c2ccc(OCC3COC(Cn4ccnc4)(c4ccc(Cl)cc4Cl)O3)cc2)CC1 (stereo unspecified) [KETOCONAZOLE] | 36.4 | – | – | 24.4 | 37.2 | 45.1 | 26.4 | 20.3 | 26.4 | 20.3 | 10.2 | 16 (≈ 30.1 µM) | 0.0625 (≈ 0.118 µM) | 16 (≈ 30.1 µM) | 1 (≈ 1.88 µM) | – | – | – | – |
| CCC(C)n1ncn(-c2ccc(N3CCN(c4ccc(OCC5COC(Cn6cncn6)(c6ccc(Cl)cc6Cl)O5)cc4)CC3)cc2)c1=O (stereo unspecified) [ITRACONAZOLE] | 33 | – | – | 25 | 38 | 50 | 29 | 16.7 | 29 | 16.7 | 8.3 | 16 (≈ 22.7 µM) | 0.0625 (≈ 0.0886 µM) | 16 (≈ 22.7 µM) | 2 (≈ 2.83 µM) | – | – | – | – |
